Non-standard residues stand in square brackets, D forms with d. Residues, ends and D or L forms follow the SMILES beside them. *: point of attachment. Phe(4-guanidino) = N=C(N)Nc1ccc(C[C@H](N)C(=O)O)cc1; Phe(4-F) = N[C@@H](Cc1ccc(F)cc1)C(=O)O; 1Nal = N[C@@H](Cc1cccc2ccccc12)C(=O)O; 2Nal = N[C@@H](Cc1ccc2ccccc2c1)C(=O)O; Thiophene3carbonyl = O=C(c1ccsc1)*; Tic = O=C(O)[C@@H]1Cc2ccccc2CN1; Thz = O=C(O)[C@@H]1CSCN1; X1 = O=C(c1ccoc1)*; βAla = NCCC(=O)O
Columns and labels:
[1] = Concentration to stimulate human platelet aggregation; assay type: functional
How it was run: (§1)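 Peptides were added alone to gel-filtered human platelets, and aggregation was read by microtiter turbidity. EC₅₀ is the concentration stimulating 50% of maximum aggregation. N is the number of determinations. A peptide is called a partial agonist where maximum aggregation was not reached experimentally.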

[2] = molecular target: T1, Proteinase-activated receptor 1 (Homo sapiens, UniProt P25116); assay: Concentration of compound required to inhibit agonist ([…], at 3 uM) induced platelet aggregation by 50%;PA=not experimentally achieved; assay type: functional
T1 sequence (P25116 whole entry): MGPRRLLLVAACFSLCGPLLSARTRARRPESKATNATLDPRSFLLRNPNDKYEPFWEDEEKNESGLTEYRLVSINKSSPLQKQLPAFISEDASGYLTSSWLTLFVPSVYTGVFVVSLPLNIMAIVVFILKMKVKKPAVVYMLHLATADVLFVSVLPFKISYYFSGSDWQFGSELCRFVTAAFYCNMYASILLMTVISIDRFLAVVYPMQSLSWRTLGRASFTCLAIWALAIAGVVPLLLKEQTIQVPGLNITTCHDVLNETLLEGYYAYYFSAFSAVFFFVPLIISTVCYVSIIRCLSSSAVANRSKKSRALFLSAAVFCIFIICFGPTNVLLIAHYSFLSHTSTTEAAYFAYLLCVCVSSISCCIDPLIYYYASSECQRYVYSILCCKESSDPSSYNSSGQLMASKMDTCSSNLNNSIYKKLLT
How it was run: (§2)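 Gel-filtered human platelets in a microtiter turbidity aggregation assay, preincubated with test peptide and then stimulated with SFLLRNP-NH₂ at 3 μM. […] N is the number of determinations.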

[3] = molecular target: T1, Proteinase-activated receptor 1
[4] = molecular target: T1, Proteinase-activated receptor 1; assay: Concentration of compound required to inhibit agonist ([…], at 3 uM) induced platelet aggregation by 50%; PA=not experimentally achieved; assay type: functional; how it was run: as §2
[5] = molecular target: T1, Proteinase-activated receptor 1; assay: Effective concentration of compound for stimulation of 50% maximum platelet aggregation; PA=not experimentally achieved; assay type: functional; how it was run: as §1

| EC50 [1] [µM] | Structure (SMILES) | further results |
| --- | --- | --- |
| 0.16 | CC(C)C[C@H](NC(=O)[C@H](Cc1cccc2ccccc12)NC(=O)[C@H](Cc1ccc(F)cc1)NC(=O)[C@@H](N)CO)C(=O)N[C@@H](CCCN=C(N)N)C(N)=O (H-S[Phe(4-F)][1Nal]LR-NH2) |  |
| > 300 | CC(C)C[C@H](NC(=O)[C@H](CC(C)C)NC(=O)[C@H](Cc1ccc(NC(=N)N)cc1)NC(=O)[C@@H](N)CO)C(=O)N[C@@H](CCCN=C(N)N)C(N)=O |  |
| 0.04 | CC(C)C[C@H](NC(=O)[C@H](Cc1ccc(NC(=N)N)cc1)NC(=O)[C@H](Cc1ccc(F)cc1)NC(=O)[C@@H](N)CO)C(=O)N[C@@H](CCCN=C(N)N)C(N)=O (H-S[Phe(4-F)][Phe(4-guanidino)]LR-NH2) |  |
| 0.08 | CC(C)C[C@H](NC(=O)[C@H](Cc1ccc2ccccc2c1)NC(=O)[C@H](Cc1ccc(F)cc1)NC(=O)[C@@H](N)CO)C(=O)N[C@@H](CCCN=C(N)N)C(N)=O (H-S[Phe(4-F)][2Nal]LR-NH2) |  |
| 0.1 | CC(C)C[C@H](NC(=O)[C@H](Cc1ccc(F)cc1)NC(=O)[C@H](Cc1ccc(F)cc1)NC(=O)[C@@H](N)CO)C(=O)N[C@@H](CCCN=C(N)N)C(N)=O (H-S[Phe(4-F)][Phe(4-F)]LR-NH2) |  |

Further lines, the compound ahead of its results:

| Structure (SMILES) | EC50 [1] [µM] | further results |
| --- | --- | --- |
| CC(=O)NCCC(=O)N[C@@H](Cc1ccccc1)C(=O)N[C@@H](CC(C)C)C(=O)N[C@@H](CC(C)C)C(=O)N[C@@H](CCCN=C(N)N)C(N)=O (Ac-[βAla]FLLR-NH2) | 1.8 |  |
| CC(=O)N1CSC[C@H]1C(=O)N[C@@H](Cc1ccccc1)C(=O)N[C@@H](CC(C)C)C(=O)N[C@@H](CC(C)C)C(=O)N[C@@H](CCCN=C(N)N)C(N)=O (Ac-[Thz]FLLR-NH2) | > 300 |  |
| CC(C)C[C@H](NC(=O)[C@H](Cc1ccc(NC(=N)N)cc1)NC(=O)[C@H](Cc1ccc(F)cc1)NC(=O)c1ccoc1)C(=O)N[C@@H](CCCN=C(N)N)C(N)=O (X1-[Phe(4-F)][Phe(4-guanidino)]LR-NH2) |  | EC50 [2]: Not Active; IC50 [3]: 0.029 µM |
| CC(C)C[C@H](NC(=O)[C@H](CC(C)C)NC(=O)[C@H](Cc1ccc(N)cc1)NC(=O)[C@@H](N)CO)C(=O)N[C@@H](CCCN=C(N)N)C(N)=O | 18 |  |
| CC(C)C[C@H](NC(=O)[C@@H]1Cc2ccccc2CN1C(=O)[C@H](Cc1ccc(F)cc1)NC(=O)[C@@H](N)CO)C(=O)N[C@@H](CCCN=C(N)N)C(N)=O (H-S[Phe(4-F)][Tic]LR-NH2) | 0.47 |  |
| CC(C)C[C@H](NC(=O)[C@H](CC(C)C)NC(=O)[C@H](Cc1ccccc1)NC(=O)[C@@H]1CSCN1)C(=O)N[C@@H](CCCN=C(N)N)C(N)=O (H-[Thz]FLLR-NH2) | 46 |  |
| CC(C)C[C@H](NC(=O)[C@H](CC(C)C)NC(=O)[C@H](Cc1ccc(I)cc1)NC(=O)[C@@H](N)CO)C(=O)N[C@@H](CCCN=C(N)N)C(N)=O | 9.27 |  |
| CC(C)C[C@H](NC(=O)[C@H](CC(C)C)NC(=O)[C@H](CCc1ccccc1)NC(=O)[C@@H](N)CO)C(=O)N[C@@H](CCCN=C(N)N)C(N)=O | > 300 |  |
| C/C=C/C=C/CC(=O)N(C(C)=O)[C@@H](Cc1ccc(F)cc1)C(=O)N[C@@H](Cc1ccc(NC(=N)N)cc1)C(=O)N[C@@H](CC(C)C)C(=O)N[C@@H](CCCN=C(N)N)C(N)=O |  | IC50 [3]: 0.024 µM; IC50 [4]: Not Active |
| CC(C)C[C@H](NC(=O)[C@H](CC(C)C)NC(=O)[C@H](Cc1ccccc1)NC(=O)[C@@H](N)CO)C(=O)N[C@@H](CCCN=C(N)N)C(N)=O | 0.4 |  |
| CC(C)C[C@H](NC(=O)[C@H](CC(C)C)NC(=O)[C@H](Cc1ccc(F)cc1)NC(=O)[C@@H](N)CO)C(=O)N[C@@H](CCCN=C(N)N)C(N)=O | 0.13 |  |
| CC(C)C[C@H](NC(=O)[C@H](Cc1ccc(NC(=N)N)cc1)NC(=O)[C@H](Cc1ccc(F)cc1)NC(=O)c1ccsc1)C(=O)N[C@@H](CCCN=C(N)N)C(N)=O (Thiophene3carbonyl-[Phe(4-F)][Phe(4-guanidino)]LR-NH2) |  | EC50 [5]: Not Active; IC50 [3]: 0.024 µM |
| CCCC(=O)c1ccc(N(C(C)=O)[C@@H](Cc2ccc(F)cc2)C(=O)N[C@@H](Cc2ccc(NC(=N)N)cc2)C(=O)N[C@@H](CC(C)C)C(=O)N[C@@H](CCCN=C(N)N)C(N)=O)cc1 |  | IC50 [3]: 1.26 µM |
